Assay results: ChEMBL document CHEMBL1139013, “Synthesis and biological evaluation of novel 9-substituted-8-hydroxyadenine derivatives as potent interferon inducers” (J Med Chem, 2006); call rule not given here

Key:
Mus musculus [1] = test: Induction of IFN in BALB/c mice at 0.3 mg/kg, po; type: functional
Mus musculus [2] = test: Induction of IFN in BALB/c mice at 0.1 mg/kg, po; type: functional
Splenocyte [3] = test: Induction of IFN in C3H/HeJ mouse splenocytes at 100 nM; type: functional
Procedure, shortened: (§1)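 Mouse splenocytes are suspended at 2 × 10⁶ cells/mL in MEM with 5% fetal calf serum, penicillin and streptomycin. They are mixed 1:1 with compound (DMSO stock diluted 500-fold in medium) and cultured 18 h at 37 °C in 5% CO₂. Supernatants are filter-sterilized and stored at -80 °C. IFN (IU/mL) is measured by L929/vesicular stomatitis virus bioassay.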

Splenocyte [4] = test: Induction of IFN in C3H/HeJ mouse splenocytes at 30 nM; type: functional; procedure, shortened: as §1
Splenocyte [5] = test: Induction of IFN in C3H/HeJ mouse splenocytes at 10 nM; type: functional; procedure, shortened: as §1
Splenocyte [6] = test: Induction of IFN in C3H/HeJ mouse splenocytes at 3 nM; type: functional; procedure, shortened: as §1
Splenocyte [7] = test: Induction of IFN in C3H/HeJ mouse splenocytes at 1 nM; type: functional; procedure, shortened: as §1
Cynomolgus monkey [8] = test: Induction of IFN in cynomolgus monkey at 1 mg/kg, po; type: functional, Macaca fascicularis
Mustela putorius furo [9] = test: Emetic activities in ferret at 0.3 mg/kg, po; type: organism-based; design: dose 0.3 mg/kg, route oral; details: in vivo
Procedure, shortened: (§2)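 Oral dosing of male ferrets (4 months old) with compound in 0.5% sodium carboxymethyl cellulose vehicle; doses 0.3-30 mg/kg, 5 animals per group. Animals housed singly, video-recorded continuously for 6 h. Tapes scored afterwards for presence or absence of vomiting; reported as number vomiting per group.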

[10] = Cmax in ferret at 3 mg/kg, po; type: ADME, organism-based, Mustela putorius furo; design: dose 3 mg/kg, route oral; details: in vivo
Procedure, shortened: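 Male ferrets, 4 months old, dosed orally with compound suspended in 0.5% sodium carboxymethyl cellulose. Blood (0.5 mL) drawn from jugular vein; serum separated at 1630g, 10 min, 4 °C, stored at -20 °C. Compound concentration measured by HPLC; maximum concentration reported in ng/mL.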

Cynomolgus monkey [11] = test: Induction of IFN in cynomolgus monkey at 0.3 mg/kg, po; type: functional, Macaca fascicularis
Cynomolgus monkey [12] = test: Induction of IFN in cynomolgus monkey at 0.1 mg/kg, po; type: functional, Macaca fascicularis
Mustela putorius furo [13] = test: Emetic activities in ferret at 3 mg/kg, po; type: organism-based; design: dose 3 mg/kg, route oral; details: in vivo; procedure, shortened: as §2

Compound	Activity (Mus musculus [1]) [IU/ml]	Activity (Mus musculus [2]) [IU/ml]	Activity (Splenocyte [3]) [IU/ml]	Activity (Splenocyte [4]) [IU/ml]	Activity (Splenocyte [5]) [IU/ml]	Activity (Splenocyte [6]) [IU/ml]	also measured
CCCCNc1nc(N)c2nc(O)n(Cc3ccccc3)c2n1	465	113	3.4	<0.5			
CCCCNc1nc(N)c2nc(O)n(Cc3cccnc3C)c2n1			3	8.3	12.8	<0.5	
CCCCNc1nc(N)c2nc(O)n(Cc3ccc([N+](=O)[O-])cc3)c2n1	444	61	2	4.5	11.6	<0.5	
CCCCNc1nc(N)c2nc(O)n(Cc3ccc(OCc4ccccc4)cc3)c2n1			10.6	<0.5			
CCCCNc1nc(N)c2nc(O)n(CC3CCCCC3)c2n1			3.7	1.7	<0.5		
CCCCNc1nc(N)c2nc(O)n(Cc3ccc(CCCC)cc3)c2n1	<5		11	<0.5			
Nc1nc(NCc2ccncc2)nc2c1nc(O)n2Cc1ccc(F)cc1	492	19	5.2		11.1	<0.5	
CCCCNc1nc(N)c2nc(O)n(Cc3cccc(Cl)c3)c2n1			4.4	2.8	<0.5		
COCCNc1nc(N)c2nc(O)n(Cc3ccc(F)cc3)c2n1	521	54	8.3	4.8	<0.5		
CCCCNc1nc(N)c2nc(O)n(CCc3ccccc3)c2n1			<0.5				
CCCCNc1nc(N)c2nc(O)n(Cc3ccccc3Cl)c2n1			4.5	2	<0.5		
CCCCNc1nc(N)c2nc(O)n(Cc3ccccn3)c2n1	<5		9.1	7.4	<0.5		
CCCCNc1nc(N)c2nc(O)n(CC(C)C)c2n1			4.1	<0.5			
CCCCNc1nc(N)c2nc(O)n(Cc3ccc(C)nc3Cl)c2n1		<5	3.4		8.4	<0.5	
CCCCNc1nc(N)c2nc(O)n(CC(C)(C)O)c2n1	<5		0.6	<0.5			
CCCCNc1nc(N)c2nc(O)n(Cc3ccc(C(F)(F)F)cc3)c2n1	276	8	15.2	10.7	2.9	<0.5	
CCCCNc1nc(N)c2nc(O)n(Cc3cccc4ccccc34)c2n1	39	<5	15.4	34	2.2	<0.5	
CCCCNc1nc(N)c2nc(O)n(Cc3ccc(N(C)C)nc3)c2n1		<5	2.7	5.1	9.4	4.9	Activity (Splenocyte [7]): <0.5 IU/ml
CCCCNc1nc(N)c2nc(O)n(Cc3ccc4ccccc4c3)c2n1	<5		17.4	7.1	<0.5		
CCCCNc1nc(N)c2nc(O)n(Cc3ccc(Cl)c(Cl)c3)c2n1	136	<5	10		0.8	<0.5	
CCCCNc1nc(N)c2nc(O)n(Cc3ccc(F)c(F)c3)c2n1	338	35	7.1	14.7	6.4	<0.5	
CCCCNc1nc(N)c2nc(O)n(Cc3ccc(F)cc3)c2n1	313	139	4.2		12.8	<0.5	

Compound	Activity (Mus musculus [1]) [IU/ml]	Activity (Mus musculus [2]) [IU/ml]	Activity (Splenocyte [3]) [IU/ml]	Activity (Splenocyte [4]) [IU/ml]	Activity (Splenocyte [5]) [IU/ml]	Activity (Splenocyte [6]) [IU/ml]	also measured
CCCCNc1nc(N)c2nc(O)n(Cc3ccc(O)cc3)c2n1	20		3.1		12.4	<0.5	
CCCCNc1nc(N)c2nc(O)n(Cc3cncc(C)c3)c2n1			4.6	2.1	2.4	1.9	Activity (Splenocyte [7]): <0.5 IU/ml
COCCNc1nc(N)c2nc(O)n(Cc3ccccc3)c2n1	639	44	7.1	<0.5			
CCCCNc1nc(N)c2nc(O)n(Cc3cnccc3Cl)c2n1			4.2	<0.5			
Nc1nc(NCc2ccncc2)nc2c1nc(O)n2Cc1ccccc1	73	<5	9.1	3.9	2.2	<0.5	
CCCCNc1nc(N)c2nc(O)n(Cc3ccncc3)c2n1		21	4.3	11.9	4.2	<0.5	
CCCCNc1nc(N)c2nc(O)n(Cc3cnccn3)c2n1			4.2	2.9	<0.5		
CCCCNc1nc(N)c2nc(O)n(Cc3ccc(-c4ccccc4)cc3)c2n1			3.4	0.5			
Nc1nc(NCc2ccccc2)nc2c1nc(O)n2Cc1ccccc1	398	203	80.4		44.4	<0.5	
CCCCNc1nc(N)c2nc(O)n(Cc3cccc(C)c3)c2n1			5.5	3	<0.5		
CCCCNc1nc(N)c2nc(O)n(Cc3cccnc3Cl)c2n1	94	<5	5	16.3	3.7	<0.5	
CCCCNc1nc(N)c2nc(O)n(Cc3ccc(C(C)(C)C)cc3)c2n1	<5		13	4.4	<0.5		
CCCCNc1nc(N)c2nc(O)n(Cc3ccccc3C)c2n1			3.6	3	<0.5		
CCCCNc1nc(N)c2nc(O)n(Cc3ccc(Cl)s3)c2n1	484	34	7.2	11.3	8.9	<0.5	
CCCCNc1nc(N)c2nc(O)n(Cc3ccc(Cl)nc3Cl)c2n1		42	5.7	14.6	<0.5		
CCCCNc1nc(N)c2nc(O)n(Cc3cccnc3)c2n1	327	76	8.1	16.6	32.5	1.6	Activity (Splenocyte [7]): <0.5 IU/ml
Nc1nc(NCc2ccccc2)nc2c1nc(O)n2Cc1ccc(F)cc1	<5		4.5	<0.5			
CCCCNc1nc(N)c2nc(O)n(Cc3ccc(C)cc3)c2n1	356	28	2	6.2	9.2	<0.5	
CCCCNc1nc(N)c2nc(O)n(Cc3ccc(Cl)cc3)c2n1	219	7	7.4	8.2	8.5	<0.5	
CCCCNc1nc(N)c2nc(O)n(Cc3ccc(OC)cc3)c2n1	933	73	2	4.7	6.5	<0.5	
CCOCc1nc2c(N)nc3ccccc3c2n1CC(C)(C)O [RESIQUIMOD]	1714	1176	4	7	11	2.8	Activity (Splenocyte [7]): <0.5 IU/ml; Activity (Cynomolgus monkey [8]): 44037 IU/ml; Activity (Mustela putorius furo [9]): Active; Cmax [10]: 1180 ng/mL; Activity (Cynomolgus monkey [11]): 13 IU/ml; Activity (Cynomolgus monkey [12]): 7 IU/ml; Activity (Mustela putorius furo [13]): Active
